Test results as given in ChEMBL document CHEMBL3297699, “Synthesis of novel fluoro analogues of MKC442 as microbicides” (J Med Chem, 2014).
pEC50: −log10 of the molar value.

What was measured:
[1] = system: Human immunodeficiency virus 1; assay: Antiviral activity against 6-[(3,5-Dimethylphenyl)fluoromethyl]-5-ethyl-1-{[[4-(3-hydroxyprop-1-ynyl)benzyl]oxy]methyl}pyrimidine-2,4(1H,3H)-dione-resistant HIV1 harboring RT 106I, 181C mutant infected in human MT4 cells assessed as inhibition of virus-induced cytopathogenicity after 4 days by MTT assay; format: functional, organism-based; conditions: Human immunodeficiency virus 1, MT4
In short: (§1)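 MT-4 cells grown at 37 °C, 5% CO2 in RPMI-1640 with 10% FCS, penicillin and streptomycin. Compounds taken up in DMSO at […] (stock), then diluted in medium. 1 × 10^4 cells per well with serial compound dilutions, then HIV-1 inoculum sized to give complete cytopathogenicity by day 4. Viability read by MTT. […] Mean of three independent determinations.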

[2] = system: Human immunodeficiency virus 1; assay: Ratio of EC50 for efavirenz-resistant HIV1 harboring RT 100I, 103R, 179D, 225H mutant to EC50 for wild type HIV1 3B; format: functional
[3] = system: Human immunodeficiency virus 1; assay: Antiviral activity against HIV1 MP634 infected in human dendritic cells assessed as inhibition of p24 in supernatants; conditions: Human immunodeficiency virus 1, MP634, dendritic cells
[4] = Cytotoxicity against human MT4 cells after 40 days by MTT assay; format: cell-based
In short: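 Mock-infected MT-4 cells at 1 × 10^5 cells/mL, 37 °C, with various compound concentrations for 40 days. One-tenth of the culture is moved every 3−4 days into fresh drug-containing medium at low density to keep growth exponential. Viability is read by MTT at each passage. The value is the maximum concentration still allowing exponential proliferation, as the mean of three determinations.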

[5] = system: Human immunodeficiency virus 1; assay: Antiviral activity against saquinavir-resistant HIV1 infected in human MT4 cells assessed as inhibition of virus-induced cytopathogenicity after 4 days by MTT assay; format: functional, organism-based; conditions: Human immunodeficiency virus 1, MT4, 96 h; in short: as §1
[6] = system: Human immunodeficiency virus 1; assay: Antiviral activity against […] HIV1 harboring 103N, 181C mutant infected in human MT4 cells assessed as inhibition of virus-induced cytopathogenicity after 4 days by MTT assay; format: functional, organism-based; conditions: Human immunodeficiency virus 1, MT4, 96 h; in short: as §1
[7] = system: Human immunodeficiency virus 1; assay: Antiviral activity against NRTI-resistant HIV1 MP1315 infected in human dendritic cells assessed as inhibition of p24 in supernatants; conditions: Human immunodeficiency virus 1, MP1315, dendritic cells
[8] = system: Human immunodeficiency virus 1; assay: Antiviral activity against HIV1 CRF02 infected in human dendritic cells assessed as inhibition of p24 in supernatants; conditions: Human immunodeficiency virus 1, CRF02, dendritic cells
[9] = system: Human immunodeficiency virus 1; assay: Antiviral activity against HIV1 infected in human MT4 cells assessed as lowest compound concentration required to irreversibly knock out vial multiplication treated by chronic treatment measured after 40 days by MTT assay; format: functional
In short: (§2)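 HIV-1-infected MT-4 cells at high MOI (5−10 CCID50/cell) in 40-day assays. Compound is given continuously (chronic), for only the first 4 h after infection, or for 4 h immediately before infection. Cells are resuspended at 10^5 cells/mL every 4 days. The value is the lowest concentration that irreversibly knocks out HIV-1 multiplication, as the mean of three independent determinations.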

[10] = system: Human immunodeficiency virus 1; assay: Antiviral activity against HIV1 MP582 infected in human dendritic cells assessed as inhibition of p24 production; conditions: Human immunodeficiency virus 1, MP582, dendritic cells
[11] = system: Human immunodeficiency virus 1; assay: Antiviral activity against […] HIV1 harboring Y181C mutant infected in human MT4 cells assessed as inhibition of virus-induced cytopathogenicity after 4 days by MTT assay; format: functional, organism-based; conditions: Human immunodeficiency virus 1, MT4, 96 h; in short: as §1
[12] = system: Human immunodeficiency virus 1; assay: Antiviral activity against MDR-resistant HIV1 harboring 41L, 74V, 106A, 215Y mutant infected in human MT4 cells assessed as inhibition of virus-induced cytopathogenicity after 4 days by MTT assay; format: functional, organism-based; conditions: Human immunodeficiency virus 1, MT4, 96 h; in short: as §1
[13] = system: Human immunodeficiency virus 1; assay: Ratio of EC50 for MDR-resistant HIV1 harboring 41L, 74V, 106A, 215Y mutant to EC50 for wild type HIV1 3B; format: functional
[14] = system: Human immunodeficiency virus 1; assay: Antiviral activity against HIV1 W5269 infected in human dendritic cells assessed as inhibition of p24 production; conditions: Human immunodeficiency virus 1, W5269, dendritic cells
[15] = system: Human immunodeficiency virus 1; assay: Antiviral activity against TMC125-resistant HIV1 harboring RT 109M, 138K, 190E mutant infected in human MT4 cells assessed as inhibition of virus-induced cytopathogenicity after 4 days by MTT assay; format: functional, organism-based; conditions: Human immunodeficiency virus 1, MT4, 96 h; in short: as §1
[16] = system: Human immunodeficiency virus 1; assay: Antiviral activity against MC1220-resistant HIV1 harboring RT 100I, 179D, 181C mutant infected in human MT4 cells assessed as inhibition of virus-induced cytopathogenicity after 4 days by MTT assay; format: functional, organism-based; conditions: Human immunodeficiency virus 1, MT4, 96 h; in short: as §1
[17] = system: Human immunodeficiency virus 1; assay: Antiviral activity against HIV1 MP411 infected in human dendritic cells assessed as inhibition of p24 in supernatants; conditions: Human immunodeficiency virus 1, MP411, dendritic cells
[18] = system: Human immunodeficiency virus 1; assay: Antiviral activity against TMC120-resistant HIV1 harboring RT 100I, 138G mutant infected in human MT4 cells assessed as inhibition of virus-induced cytopathogenicity after 4 days by MTT assay; format: functional, organism-based; conditions: Human immunodeficiency virus 1, MT4, 96 h; in short: as §1
[19] = system: Human immunodeficiency virus 1; assay: Antiviral activity against HIV1 infected in human MT4 cells assessed as lowest compound concentration required to irreversibly knock out vial multiplication treated 4 hrs before infection measured after 40 days by MTT assay; format: functional; in short: as §2
[20] = system: Human immunodeficiency virus 1; assay: Ratio of EC50 for zidovudine-resistant HIV1 harboring RT 67N, 70R, 215F, 219Q mutant to EC50 for wild type HIV1 3B; format: functional
[21] = system: Human immunodeficiency virus 1; assay: Antiviral activity against wild type HIV1 3B infected in human MT4 cells assessed as inhibition of virus-induced cytopathogenicity after 4 days by MTT assay; format: functional, organism-based; conditions: Human immunodeficiency virus 1, 3B, MT4, 96 h; in short: as §1
[22] = system: Human immunodeficiency virus 1; assay: Antiviral activity against efavirenz-resistant HIV1 harboring RT 100I, 103R, 179D, 225H mutant infected in human MT4 cells assessed as inhibition of virus-induced cytopathogenicity after 4 days by MTT assay; format: functional, organism-based; conditions: Human immunodeficiency virus 1, MT4; in short: as §1
[23] = system: Human immunodeficiency virus 1; assay: Ratio of EC50 for saquinavir-resistant HIV1 to EC50 for wild type HIV1 3B; format: functional
[24] = system: Human immunodeficiency virus 1; assay: Antiviral activity against HIV1 MP1033 infected in human dendritic cells assessed as inhibition of p24; conditions: Human immunodeficiency virus 1, MP1033, dendritic cells
[25] = system: Human immunodeficiency virus 1; assay: Ratio of MC1220 EC50 to compound EC50 for HIV1 MP634 infected in human cells
[26] = system: Human immunodeficiency virus 1; assay: Antiviral activity against HIV1 infected in human MT4 cells assessed as lowest compound concentration required to irreversibly knock out vial multiplication treated 4 hrs after infection measured after 40 days by MTT assay; format: functional; in short: as §2
[27] = system: Human immunodeficiency virus 1; assay: Antiviral activity against HIV1 MP1308 infected in human dendritic cells assessed as inhibition of p24; conditions: Human immunodeficiency virus 1, MP1308, dendritic cells
[28] = system: Human immunodeficiency virus 1; assay: Antiviral activity against HIV1 CRF01 infected in human dendritic cells assessed as inhibition of p24 in supernatants; conditions: Human immunodeficiency virus 1, CRF01, dendritic cells
[29] = system: Human immunodeficiency virus 1; assay: Antiviral activity against zidovudine-resistant HIV1 harboring RT 67N, 70R, 215F, 219Q mutant infected in human MT4 cells assessed as inhibition of virus-induced cytopathogenicity after 4 days by MTT assay; format: functional, organism-based; conditions: Human immunodeficiency virus 1, MT4, 96 h; in short: as §1
[30] = Cytotoxicity against human MT4 cells after 96 hrs by MTT assay; format: cell-based
In short: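 Serial compound dilutions (from DMSO stocks at […]) are added, then cells are held 96 h at 37 °C in humidified 5% CO2. Viability is read by MTT. The value is the concentration reducing proliferation by 50%, as the mean of three independent determinations, run in parallel with the antiviral assays.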

For `CCc1c(C(F)c2cc(C)cc(C)c2)n(COCc2ccc(C#CCO)cc2)c(=O)[nH]c1=O` (stereo not given), the pEC50 [1] was 5.70, the “Ratio EC50” value [2] was greater than 10 and the EC99 [3] was 0.01 µM. It also gave an MNTC at 960 h [4] of 10 µM, a pEC50 [5] of 7.70 and a pEC50 [6] of 6.52. For the same molecule, the EC99 [7] was 0.0001 µM, the EC99 [8] was 0.1 µM and the Activity [9] was 0.5 µM. For the same molecule, the EC99 [10] was 0.01 µM, the pEC50 [11] was 7.40 and the pEC50 [12] was 7.70. It also gave a Ratio EC50 [13] of 3.3, an EC99 [14] of 0.01 µM and a pEC50 [15] of 6.05. For the same molecule, the pEC50 [16] was 7.40, the EC99 [17] was 0.01 µM and the pEC50 [18] was 8.00. The Activity [19] was greater than 20 µM, the Ratio EC50 [20] was 1.7 and the pEC50 [21] was 8.22. For the same molecule, the pEC50 [22] was 7.00, the Ratio EC50 [23] was 3.3 and the EC99 [24] was 0.01 µM. For the same molecule, the “Ratio EC50” value [25] was 10, the Activity [26] was greater than 20 µM and the EC99 [27] was 0.01 µM. For the same molecule, the EC99 [28] was 0.01 µM, the pEC50 [29] was 8.00 and the CC50 at 96 h [30] was 37000 nM.
